Laboratory results as given in ChEMBL document CHEMBL4513216, “Probing the Open Global Health Chemical Diversity Library for Multistage-Active Starting Points for Next-Generation Antimalarials” (ACS Infect Dis, 2020).

Assay: Toxicity liver stage against HepG2, at 10uM
Type: cell-based
Set-up: test concentration 10 uM, cell line HepG2-A16-CD81EGFP
Conditions: human, HepG2-A16-CD81EGFP cells; read-out: INHIBITION
Outline: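 Uninfected HepG2-A16-CD81EGFP cells, 3 × 10^3 per well, 1536-well, plated on prespotted compound at 10 μM final, parasite-free screening media added to match infected plates; puromycin 10 μM positive, DMSO 0.5% negative; run in parallel with 48 h PbLuc assay at 37 °C, 5% CO2; viability by CellTiter-Glo luminescence, normalized to controls.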

Row | SMILES | cytotoxicity at 10 µM [%]
1 | CCC(C)(C)n1nnnc1C(c1cccs1)N1CCc2ccccc21 (stereo not given) | 8.67
2 | CS(=O)(=O)N1CCC2(CCN(Cc3nccs3)CC2)CC1 | 8.28
3 | N#Cc1cccc(CN2C[C@@H](F)[C@@H](OCc3nc4cnccc4[nH]3)C2)c1 | 3.62
4 | Cc1ccc(NC(=O)c2ccc(=O)n(CC(=O)Nc3nccs3)n2)cc1 | 0.592
5 | CS(=O)(=O)N1CC(=O)N(CCCc2ccccc2)CC(O)C1 (stereo not given) | -7.99
6 | CCOC(=O)N1[C@@H](c2ccco2)[C@@H](C(=O)NC)C[C@]12CCCCNC2=O | -4.57
7 | COc1ccc(C(=O)N2CC(=O)N(CC3CC3)CC(O)C2)cc1 (stereo not given) | 4.77
8 | CCOC(=O)N1CCC(OC)c2ccccc2N(CC(=O)NC)C(=O)C1 (stereo not given) | 9.12
9 | CCOC(=O)COc1nc(CC(C)C)c2c(c1C#N)CCC2 | -5.72
10 | O=C(Cc1ccc(F)cc1)NCC1CCN(Cc2ccsc2)CC1 | -7.15
11 | COc1ccccc1S(=O)(=O)NCC(c1cccn1C)N(C)C (stereo not given) | 1.51
12 | CC(O)(CCc1ccccc1)CNC(=O)c1cccs1 (stereo not given) | -1.44
13 | CCS(=O)(=O)N1CCC2(CC1)CC[C@@]1(C(=O)N(C)C)CN(C(C)=O)C[C@@H]21 | 6.43
14 | O=C(c1ccco1)N1CCO[C@@H]2CN(c3ncc(F)cn3)CC[C@@H]2C1 | 4.74
15 | CC(=O)NCC(=O)N1Cc2ccnn2CC(COCCN(C)C)C1 (stereo not given) | 6.15
16 | CC(C)n1cnc(-c2nc(C(=O)N3CCN(C)CC3)c3ccccn23)c1 | 8.88
17 | Cc1csc(CN2CC[C@H]3C[C@H](c4noc(C)n4)O[C@@H]3C2)n1 | -2.97
18 | COc1ccccc1C1SCC(=O)Nc2n[nH]cc21 (stereo not given) | -1.84
19 | CC(C(=O)Nc1ccc(Cl)cn1)n1ccc(C(F)(F)F)n1 (stereo not given) | 17.6
20 | O=C1NC2(CCCCC2)c2nnnn2-c2ccc(Br)cc21 | 6.83
21 | Cc1nn(C)c2c(NCCCn3cccn3)nc(C3CC3)nc12 | 12.9
22 | COc1c(Br)c(CC2CC(CO)=NO2)c(Br)c2c1OCO2 (stereo not given) | 6.97

Row | SMILES | cytotoxicity at 10 µM [%]
23 | O=C1CC(c2ccc(C(F)(F)F)cc2)c2snc(C(=O)O)c2N1 (stereo not given) | 10.7
24 | Cc1ccc(C(=O)N2CCC(c3noc(-c4cccnc4)n3)CC2)cn1 | 2.6
25 | Cc1ncsc1-c1cc(C(=O)NCCO)ccn1 | -6.58
26 | CCNC(=O)C1(Cc2cc(-c3ccccc3)no2)CCCN(C(C)=O)C1 (stereo not given) | 15.9
27 | CNc1nc(C2CCCN(C(=O)CNC(C)=O)C2)nc2c1CN(C)CC2 (stereo not given) | -10.9
28 | Cn1nccc1-c1cc(C2CCN(S(C)(=O)=O)CC2)ccn1 | -28.2
29 | CCCn1ccnc1CN1CCCC1c1cccc(-n2ccnc2)n1 (stereo not given) | -22.2
30 | CN(C)C(=O)CN1CCCC1c1cccc(Cc2ccccc2F)n1 (stereo not given) | -6.94
31 | CCn1ccc(C(=O)N2CCOC(c3nc(-c4cccs4)no3)C2)n1 (stereo not given) | 10.9
32 | CC(=O)N1CCC(c2ccnc(Nc3cncnc3)n2)C1 (stereo not given) | 0.951
33 | O=C1OCCN1CCSc1nnnn1CC(F)(F)F | -41.5
34 | COc1ccnc(N2CCC(OCCN3CCCCC3)C2)n1 (stereo not given) | -44.9
35 | O=C(Cc1ccc(-n2cnnn2)cc1)Nc1cnn(CC(F)F)c1 | 1.97
36 | CC(=O)Nc1nc(CNc2ccccc2CCC(F)(F)F)cs1 | 27.9
37 | COCCNC(=O)CN1CCN(c2nc3cc(C)ccc3o2)CC1 | 5.75
38 | Cc1nc(CN2CCOC3(CCCC3)C2)no1 | -6.65
39 | CC1CCCCN1C(=O)CCn1cnc2sccc2c1=O (stereo not given) | 3.63
40 | O=S(=O)(NCCCn1ccc2ccccc21)N1CCCCC1 | 12.8
41 | Cc1ccc(C(=O)NC(C)Cn2cccn2)c(=O)[nH]1 (stereo not given) | -2.16
42 | CC(C)S(=O)(=O)C(C)C(=O)NCc1ccccc1OCc1ccccc1 (stereo not given) | 18.8
43 | NC(=O)c1cc(C2CC2)nc2ccc(F)cc12 | 3.87
44 | O=C(O)c1ccc(OC2CCOCC2)cc1 | -6.11

Row | SMILES | cytotoxicity at 10 µM [%]
45 | CN(C(=O)c1ccc[nH]1)C1CCC(NC(=O)OC(C)(C)C)CC1 (stereo not given) | -11.9
46 | CSCCC(NC(=O)C1CC1)C(=O)N(C)Cc1ccsc1 (stereo not given) | -3.96
47 | CC(NC(=O)C1(NC(=O)c2ccc3[nH]ncc3c2)CCCC1)C1CC1 (stereo not given) | -2.03
48 | N#Cc1cccc(S(=O)(=O)NC(=O)CCOCC(F)(F)F)c1 | 12.4
49 | O=C(NCc1ccco1)Nc1cccc(S(=O)(=O)C(F)F)c1 | -54.8
50 | CN(C)C(=O)CNS(=O)(=O)c1cc(Br)ccc1F | -47.1
51 | O=C1NC2(Nc3ncccc31)C(=O)Nc1c2ccc(Cl)c1F (stereo not given) | 9.06
52 | Cc1csc(N2CCC(NCC3(O)CCc4ccccc43)CC2)n1 (stereo not given) | 0.455
53 | CCS(=O)(=O)c1ccc(N2CCC(NC(=O)CCC(C)C)CC2)cc1 | 15.7
54 | CCNC(=O)N1CCCCC1CCO (stereo not given) | -4.27
55 | CO[C@@H]1CCN(C(=O)c2cnoc2C)[C@H]1Cc1ccccc1 | -72.3
56 | CN1CCN(c2ncnc3c2CCN(C(=O)c2cccn2C)CC3)CC1 | -71
57 | c1cnc(N2CCCC3(CCN(Cc4ccncc4)C3)C2)nc1 (stereo not given) | 0.436
58 | CCOCC1CN(C(=O)C2=CCCC2)Cc2cnn(CC)c21 (stereo not given) | 0.565
59 | CN1CC(=O)c2sc(NCCc3ccccc3)nc2C1 | -11
60 | CNCC[C@H]1CC(C)(C)Oc2ccc(OCC3CC3)cc21 | -9.44
61 | CN1CCCN(c2nccc(-c3c[nH]nc3-c3ccncc3)n2)CC1 | -11
62 | COCCC1(CO)CCCN(C(=O)c2ccc(C(C)C)[nH]c2=O)C1 (stereo not given) | -55.1
63 | COCc1nc(NC(C)c2c(C)n[nH]c2C)c2cnn(C)c2n1 (stereo not given) | -13.4
64 | CC(C)n1ccnc1CN1C(=O)OC[C@@H]1c1ccccc1 | -8.48
65 | Cc1nc(CCN2CCC(Oc3ccccc3F)CC2)cs1 | 6.9
66 | CCc1cn[nH]c1C1CCN(c2cc(C)c3cccc(OC)c3n2)CC1 | 19

Row | SMILES | cytotoxicity at 10 µM [%]
67 | Cc1ccc(C(C(=O)NCCN2CCC(CO)CC2)N(C)C)cc1 (stereo not given) | -10.2
68 | CN(C)c1ncnc2c1CCN(S(=O)(=O)c1cccc(Cl)c1Cl)C2 | 10.4
69 | CCS(=O)(=O)N1CCCC(c2nccn2Cc2ccccn2)C1 (stereo not given) | -10.5
70 | Cc1nccn1CC1CCCN(C(=O)Cc2ccsc2)C1 (stereo not given) | 16.2
71 | COc1ccc(NC(=O)N2CCOCC(CN(C)C)C2)c(C)c1 (stereo not given) | 0.124
72 | COCCN(Cc1nccs1)C(=O)c1cc(-c2ccc(C)o2)n[nH]1 | 6.23
73 | CCc1c(C)nn(CC(=O)NC(C)c2n[nH]c(C)n2)c1C (stereo not given) | -14.1
74 | Cc1cc(C)c2c(N3CCC(C(=O)N4CCCC4)CC3)ncnc2n1 | -0.218
75 | O=C1Cc2cc(NC(=O)N3CCCN(Cc4cccs4)CC3)ccc2N1 | 0.929
76 | CCCNS(=O)(=O)Cc1ccc(Br)cc1 | -4.81
77 | Cc1cc(C2CCC2)nc(N2CCC3(CCCNC3=O)C2)n1 (stereo not given) | -3.83
78 | CCCc1nc(C(=O)N[C@H]2COC[C@@H]2N2CCN(C)CC2)cs1 | -23.8
79 | O=C(CCc1ccccc1)C1CCCN(C(=O)c2cncc(Cl)c2)C1 (stereo not given) | 1.72
80 | CC(C)c1nnc2sc(CC3CCS(=O)(=O)C3)nn12 (stereo not given) | -6.48
81 | O=C(O)CCc1nc2nccc(-c3ccc(F)cc3)n2n1 | -9.24
82 | Fc1cccc(CN2CCC(c3n[nH]c4ncccc34)CC2)c1F | -2.86
83 | Cc1nn(C)c(C)c1CC(=O)N1CCc2nnc(N(C)C)cc2C1 | -7.63
84 | Cc1cc(C)c(C)c(OCCCNC(=O)NC(C)c2nncn2C)c1 (stereo not given) | -12.3
85 | O=c1[nH]c(CN(Cc2ccco2)C2CCCC2)nc2ccccc12 | 11.6
86 | Cc1nc(C2CCCN2CC(=O)NCCc2ccsc2)no1 (stereo not given) | -9.34
87 | COc1c(CNCc2cccc(Cn3ccnc3)c2)c(C)nn1C | 5.61
88 | CC(Nc1cccc(CN2CCOC2=O)c1)C(=O)Nc1ccccc1F (stereo not given) | -5.25

Row | SMILES | cytotoxicity at 10 µM [%]
89 | Cc1cnc(CN(C)C2CCN(CC(=O)N(C)c3nccs3)C2)o1 (stereo not given) | -4.1
90 | CC(NC(=O)N1CCC(n2cncn2)CC1)c1ccc(F)cc1F (stereo not given) | -9.88
91 | CCc1nc2n(n1)CC(NCC(=O)Nc1nccs1)CC2 (stereo not given) | -7.13
92 | COc1cccc(Nc2nc(N3CCCC3)nc3c2CNCC3)c1 | -6.41
93 | CCCC(=O)N(CCCN1CCOCC1)c1nc2c(C)ccc(Cl)c2s1 | -10.2
94 | OC1CCN(Cc2ccnc(-c3cccnc3)n2)CC1 | -20.7
95 | CN1CC(=O)N(c2cccc(F)c2)CC12CCN(Cc1nccs1)C2 (stereo not given) | 2.08
96 | c1cnc(NC2COC3(CCN(Cc4nccs4)CC3)C2)cn1 (stereo not given) | -79.9
97 | O=C(CC1CC1)N1CCn2cc(Cn3cccn3)nc2C1 | -78.5
98 | CN(C)C[C@H]1OC[C@@H]2CCN(S(=O)(=O)c3ccc(F)cc3)C[C@@H]21 | -85.7
99 | COC[C@@H]1CCC[C@]12CN(CCc1ccccc1)CCO2 | 0.312
100 | Fc1cccc(CN2CCC3(CCCN3c3ncccn3)CC2)c1 | 3.62
101 | COc1ccc(CN2CCC3(CC(=O)N(c4cncnc4)C3)C2)cc1 (stereo not given) | 4.53
102 | Cc1ccc(CN2CCOC3(COCCN(CCN(C)C)C3)C2)o1 (stereo not given) | -1.65
103 | CCc1ccc(CN2CC[C@@H]3CN(S(C)(=O)=O)CCO[C@@H]3C2)o1 | -0.461
104 | CC(C)NC(=O)N1CCN(Cc2ccccn2)CC2(CC(=O)N(C)C2)C1 (stereo not given) | 2.79
105 | CCOCC(=O)N1Cc2nnn(C)c2C(COCc2ccccn2)C1 (stereo not given) | -3.23
106 | Cc1ccc2c(n1)N(CCN(C)C)CCN(Cc1c(C)noc1C)C2 | 5.74
107 | O=C(N1CCCC1)N1Cc2nccn2CC(CN2CCCC2)C1 (stereo not given) | 1.52
108 | CNC(=O)CN1CCO[C@H]2CN(CC3CC3)C[C@H]21 | 6.25
109 | c1cnc(N2CCO[C@H]3CN(Cc4ccsc4)C[C@H]32)nc1 | -82
110 | N#Cc1ccccc1CN1C[C@H]2CC[C@@H](C1)N(CC1CCC1)C2=O | 0.258
